# Experiments:
# [1] = Cell-free metal selectivity assay; format: biochemical
# ferroportin = assay: Immunohistochemical staining for ferroportin; format: in vivo, mouse; settings: for ferroportin staining in liver vs untreated controls: livers of the mice imaged with FeAL-1
# How it was run: (§1)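 Tissues fixed in 4% paraformaldehyde, paraffin-embedded and cut into 4-µm sections. Liver, heart and tumor sections stained with anti-4-HNE (1:500) or anti-ferroportin (1:500). Liver and heart came from imaged mice: untreated, hepcidin 50 µg/mouse/day for 3 days, or doxorubicin 10 mg/kg IP once 5 days prior. Staining intensity quantified by IHC Profiler in ImageJ (liver/heart n=3 per condition).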
# 4-hydroxynonenal (4-HNE) = assay: Immunohistochemical staining for 4-HNE; format: in vivo, mouse
# How it was run: as §1
# non-heme iron = settings: DOX-treated mice, ex vivo methodology ref 16; cited from earlier work
# [2] = Storage stability of FeAL-1 powder; format: physicochemical; settings: stored as a powder at −20 °C under argon
# [3] = UPLC-MS Fe2+-fragmentation assay
# How it was run: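 Test compound at 40 µM final in 50 mM Tris-HCl pH 7.4/DMSO (9:1) with sodium ascorbate and ascorbic acid, each 2 mM final. Held 1 min at 37 °C, then sampled as the hemin-free control. Hemin added to 400 µM final and the mixture stirred at 37 °C. Aliquots taken at set time points over 62 min and analysed by UPLC-MS with UV at 303 nm.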
# MiaPaca2-luc cells = assay: Cellular assay comparing FeAL-1 and ICL-1 response; format: cell-based, human; settings: 20 μM probe, FAC 2 hours, imaged after 15 min
# SW-1990-luc cells = assay: Cellular assay comparing FeAL-1 and ICL-1 response; format: cell-based, human; settings: 20 μM probe, FAC 2 hours, imaged after 15 min
# [4] = system: luciferase-expressing PDA and colon cancer cell lines; assay: Cellular bioluminescence assays with FAC, BPY or hepcidin pre-treatment; format: cell-based
# How it was run: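 Cells stably expressing firefly/Renilla luciferase (lentiviral, puromycin-selected) in DMEM with 10% FBS, plated to reach 75% confluence and assayed two days after plating. Serum-free DMEM with FAC for 60 min at 37 °C, optionally BPY for 30 min. Hepcidin-25 (1, 2, 4 µg/mL) given 16 h beforehand. Probe at 75 µM in Ca/Mg-free HBSS for 25 min, IVIS imaging at 30 min. D-luciferin (25 µM, 5 min) control.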
# [5] = Pharmacokinetic study, plasma LC-MS/MS; format: in vivo, C57BL6 mice; settings: C57BL/6, mouse, ip, 20 mg/kg
# How it was run: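 Healthy C57BL/6 mice received a single IP dose at 20 mg/kg (2.5 mL/kg; 15 mice per group). Composite plasma sampling, n=3 per timepoint: orbital bleed under isoflurane at 5, 10, 15, 30 and 45 min, then terminal vena cava bleed under CO2 at 1, 2, 3, 4 and 7 h. Blood collected into EDTA and centrifuged to plasma.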
# MIA PaCa-2 tumors = assay: Dual-reporter orthotopic PDA xenograft imaging with FeAL-1; format: in vivo, mouse
# SW1990 tumors = assay: as above; format: in vivo, mouse
# FC1245 tumors = assay: as above; format: in vivo, mouse
# [6] = untreated tumor-bearing mice, FeAL-1 36 mg/kg IP
# [7] = hepcidin 50 μg/mouse for three days
molecule,measurement,setting,value
O=C(O)[C@H]1CSC(c2nc3ccc(O)cc3s2)=N1 [D-luciferin],luminescent response of D-luciferin with increasing Fe^2+,"[1]; control experiment, D-luciferin instead of FeAL-1",not affected by increasing concentrations of Fe^2+
"COc1cccc2c1C(=O)c1c(O)c3c(c(O)c1C2=O)C[C@@](O)(C(=O)CO)C[C@@H]3O[C@H]1C[C@H](N)[C@H](O)[C@H](C)O1 [DOX, doxorubicin]",ferroportin staining in liver vs untreated controls,ferroportin,reduced ferroportin staining
same,4-HNE staining in heart tissue vs untreated controls,4-hydroxynonenal (4-HNE),increased 4-HNE staining
same,4-HNE staining in liver vs control group,4-hydroxynonenal (4-HNE),increased staining for 4-HNE
same,"elevation of non-heme iron in liver, spleen, kidneys and blood",non-heme iron,≤ 2 fold
"CN(CCN(C)C(=O)O[C@@H]1CCC[C@]2(C1)OOC1(O2)C2CC3CC(C2)CC1C3)C(=O)Oc1ccc2nc(C3=N[C@@H](C(=O)O)CS3)sc2c1 (stereo partly drawn) [FeAL-1, (S)-2-(6-(((2-(((((R,R)-dispiro[adamantane-2,3’-[1,2,4]trioxolane-5’,1’’-cyclohexan]-3’’-yl)oxy)carbonyl)(methyl)amino)ethyl)(methyl)carbamoyl)oxy)benzo[d]thiazol-2-yl)-4,5-dihydrothiazole-4-carboxylic acid]",stability on storage,[2],stable over several months
same,stability in assay media lacking hemin,[3]; control without hemin,stable in assay media lacking hemin
same,time point by which FeAL-1 is completely consumed,"[3]; reaction media containing ferrous hemin, 37 °C",≤ 1 min
same,time point at which released D-luciferin is detected,"[3]; reaction media containing ferrous hemin, second time point",12 min
same,luminescence response with Fe^2+ as ferrous ammonium sulfate (FAS),"[1]; 2.5 μM FeAL-1, 2 hours incubation, then 10 μg/mL luciferase",robust luminescence response
same,iron-dependent luminescent response compared with ICL-1,MiaPaca2-luc cells,stronger iron-dependent luminescent response from FeAL-1 than from ICL-1
same,iron-dependent luminescent response compared with ICL-1,SW-1990-luc cells,stronger iron-dependent luminescent response from FeAL-1 than from ICL-1
same,bioluminescent signal in response to FAC supplementation,[4]; larger panel of cell lines,robust bioluminescent signal
same,bioluminescence response with BPY iron chelator treatment,[4]; with or without FAC,expected reduction in bioluminescence response
same,Cmax,[5],5.91 µM
same,Tmax,[5],1 h
same,normalized FeAL-1 Fluc/Rluc response,MIA PaCa-2 tumors; [6],~ 2.1
same,normalized luminescence signal in tumor relative to healthy liver,MIA PaCa-2 tumors; vs livers of non-tumor bearing mice,~ 10 fold
same,normalized FeAL-1 Fluc/Rluc response,SW1990 tumors; [6],~ 1.7
same,normalized FeAL-1 Fluc/Rluc response,FC1245 tumors; [6],~ 0.7
"hepcidin: hepatic peptide hormone, negative regulator of the iron export protein ferroportin",effect of hepcidin pre-treatment on FeAL-1 signal,"[4]; hepcidin 1, 2 and 4 μg/mL, 16 hours, FeAL-1 75 μM",corresponding increase in FeAL-1 signal across all cell lines
same,FeAL-1 Fluc/Rluc response after hepcidin pre-treatment,MIA PaCa-2 tumors; [7],~ 5
same,"FeAL-1 Fluc/Rluc response, hepcidin-treated vs untreated controls",MIA PaCa-2 tumors; [7],2–3 fold
same,FeAL-1 Fluc/Rluc response after hepcidin pre-treatment,SW1990 tumors; [7],~ 5
same,"FeAL-1 Fluc/Rluc response, hepcidin-treated vs untreated controls",SW1990 tumors; [7],2–3 fold
same,effect of hepcidin treatment on tumor LIP,FC1245 tumors; [7],measurably increased LIP in FC1245 tumors
same,tumoral ferroportin expression vs untreated control animal,"ferroportin; FC1245 tumors, single comparison",decreased tumoral ferroportin expression
same,ferroportin staining in liver vs untreated controls,ferroportin,reduced ferroportin staining
same,"4-HNE staining of tumors, treated vs untreated controls",4-hydroxynonenal (4-HNE); FC1245 tumors,not significantly different
same,4-HNE staining in heart tissue vs untreated controls,4-hydroxynonenal (4-HNE),"but not hepcidin-treated mice, showed increased 4-HNE staining"
same,4-HNE staining in liver vs control group,4-hydroxynonenal (4-HNE),increased staining for 4-HNE

# Reference: article PMC10841594 (Cell chemical biology, 2023)
